Measured values published in ChEMBL document CHEMBL1125462, “Substituent variation in azabicyclic triazole- and tetrazole-based muscarinic receptor ligands” (J Med Chem, 1992).

Experiments:
[1] = target: Muscarinic acetylcholine receptor; experiment: In vitro displacement of [3H]quinuclidinyl benzilate (QNB) from rat cerebral cortex muscarinic receptor.; format: tissue-based
[2] = target: Muscarinic acetylcholine receptor; experiment: In vitro ability to displace [3H]oxotremorine-M (OXO-M) from rat cerebral cortex muscarinic receptor.; format: tissue-based
[3] = target: Muscarinic acetylcholine receptor; experiment: In vitro ability to displace [3H]oxotremorine-M (OXO-M) from rat cerebral cortex muscarinic acetylcholine receptor; format: tissue-based
Method in brief: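 Hooded Lister rat cerebral cortex homogenised in ice-cold 50 mM Tris pH 7.7 (at 25 °C), washed by repeated 25000g spins, stored at -20 °C. Incubation buffer with 2 mM MgCl2; 37 °C, 30 min; filtered on GF/B filters presoaked in 0.05% polyethylenamine; scintillation counting. Seven concentrations; geometric mean of at least two separate experiments; IC50 (nM).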

[4] = target: Muscarinic acetylcholine receptor; experiment: In vitro ability to displace [3H]quinuclidinyl benzilate (QNB) from rat cerebral cortex muscarinic acetylcholine receptor; format: tissue-based
Method in brief: (§1)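 Washed Hooded Lister rat cerebral cortex membranes (50 mM Tris pH 7.7), diluted from stored stock, incubated with test compound and 0.27 nM [3H]QNB at 37 °C for 30 min. GF/B filtration, ice-cold buffer washes, scintillation counting. Nonspecific binding typically 25% of total. Seven concentrations; geometric mean of separate experiments; IC50 (nM).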

[5] = target: Muscarinic acetylcholine receptor (Rattus norvegicus) (UniProt P08482+P08483+P08485+P08911+P10980); experiment: Ratio of Compound (IC50(nM) of QNB/ IC50(nM) of OXO-M); format: protein assay
[6] = target: Muscarinic acetylcholine receptor; experiment: In vitro ability to displace [3H]quinuclidinyl benzilate (QNB) from rat cerebral cortexMuscarinic acetylcholine receptor; format: tissue-based, Cerebral cortex; method in brief: as §1
[7] = target: Muscarinic acetylcholine receptor; experiment: In vitro ability to displace [3H]oxotremorine-M (OXO-M) from rat cerebral cortex Muscarinic acetylcholine receptor; format: tissue-based
[8] = target: Muscarinic acetylcholine receptor; experiment: In vitro ability to displace [3H]quinuclidinyl benzilate (QNB) from rat cerebral cortex Muscarinic acetylcholine receptor; format: tissue-based

Compound: O=[N+]([O-])c1ncn([C@H]2CN3CC[C@H]2C3)n1
- IC50 [1]: 35600 nM
- IC50 [2]: 4100 nM

Compound: Cn1ncc([C@@H]2CN3CC[C@H]2C3)n1
- IC50 [1]: 13500 nM
- IC50 [2]: 16 nM

Compound: Cc1ncn(C23CCCN(CC2)C3)n1 (stereo unspecified)
- IC50 [1]: 2100 nM
- IC50 [2]: 12 nM

Compound: Ic1nnn([C@H]2CN3CC[C@H]2C3)n1
- IC50 [3]: 48 nM
- IC50 [4]: 372 nM
- Ratio [5]: 8

Compound: Clc1nnn([C@H]2CN3CC[C@H]2C3)n1
- IC50 [3]: 7.6 nM
- IC50 [4]: 630 nM
- Ratio [5]: 83

Compound: Nc1nnn([C@H]2CN3CC[C@H]2C3)n1
- IC50 [1]: 4360 nM
- IC50 [2]: 2.6 nM

Compound: Brc1nnn([C@H]2CN3CC[C@H]2C3)n1
- IC50 [3]: 7.4 nM
- IC50 [4]: 822 nM
- Ratio [5]: 111

Compound: Cn1ncc(C23CCN(CC2)C3)n1
- IC50 [1]: 14400 nM
- IC50 [2]: 35 nM

Compound: Clc1ncn([C@H]2CN3CC[C@H]2C3)n1
- IC50 [6]: 1290 nM
- IC50 [7]: 14 nM

Compound: Cc1nnn(C2CN3CCC2CC3)n1 (stereo unspecified)
- IC50 [2]: 31 nM

Compound: c1nnn(C23CCCN(CC2)C3)n1 (stereo unspecified)
- IC50 [1]: 7200 nM
- IC50 [2]: 19 nM

Compound: Cn1nnc([C@H]2CN3CC[C@H]2C3)n1
- IC50 [1]: 2900 nM
- IC50 [2]: 11 nM

Compound: Nc1ncn(C23CCCN(CC2)C3)n1 (stereo unspecified)
- IC50 [1]: 3900 nM
- IC50 [2]: 13 nM

Compound: Cc1ncn(C23CCN(CC2)C3)n1
- IC50 [1]: 14900 nM
- IC50 [2]: 86 nM

Compound: OC(c1ccccc1)(c1ccccc1)c1nnn(C2CN3CCC2CC3)n1 (stereo unspecified)
- IC50 [1]: 2.8 nM
- IC50 [2]: 3.6 nM

Compound: Nc1ncn([C@H]2CN3CC[C@H]2C3)n1
- IC50 [1]: 3600 nM
- IC50 [2]: 18 nM

Compound: Cn1nnc(C23CCN(CC2)C3)n1
- IC50 [1]: 46700 nM
- IC50 [2]: 250 nM

Compound: Cn1ncc(C23CCCN(CC2)C3)n1 (stereo unspecified)
- IC50 [1]: 3100 nM
- IC50 [2]: 14 nM

Compound: c1nnn([C@H]2CN3CC[C@H]2C3)n1
- IC50 [1]: 14300 nM
- IC50 [2]: 30 nM

Compound: c1ncn(C23CCN(CC2)C3)n1
- IC50 [1]: 39900 nM
- IC50 [2]: 79 nM

Compound: Brc1nnn(C23CCCN(CC2)C3)n1 (stereo unspecified)
- IC50 [7]: 5.5 nM
- IC50 [8]: 279 nM

Compound: N#Cc1nnn(C2CN3CCC2CC3)n1 (stereo unspecified)
- IC50 [1]: 5200 nM
- IC50 [2]: 1400 nM

Compound: Cc1nnn(C23CCCN(CC2)C3)n1 (stereo unspecified)
- IC50 [1]: 1925 nM
- IC50 [2]: 14 nM

Compound: Clc1nnn(C2CN3CCC2CC3)n1 (stereo unspecified)
- IC50 [3]: 27 nM
- IC50 [4]: 578 nM
- Ratio [5]: 21

Compound: c1ncn([C@H]2CN3CC[C@H]2C3)n1
- IC50 [1]: 38200 nM
- IC50 [2]: 79 nM

Compound: Brc1nnn(C2CN3CCC2CC3)n1 (stereo unspecified)
- IC50 [3]: 20 nM
- IC50 [4]: 488 nM
- Ratio [5]: 25

Compound: Ic1nnn(C2CN3CCC2CC3)n1 (stereo unspecified)
- IC50 [3]: 43 nM
- IC50 [4]: 216 nM
- Ratio [5]: 5

Compound: Brc1ncn([C@H]2CN3CC[C@H]2C3)n1
- IC50 [7]: 31 nM
- IC50 [8]: 3040 nM

Compound: Cn1nnc(C23CCCN(CC2)C3)n1 (stereo unspecified)
- IC50 [1]: 5700 nM
- IC50 [2]: 100 nM

Compound: Cn1ncc([C@H]2CN3CC[C@H]2C3)n1
- IC50 [1]: 2800 nM
- IC50 [2]: 5.4 nM

Compound: O=C1CCCN1CC#CCN1CCCC1
- Ratio [5]: 190

Compound: c1ncn(C23CCCN(CC2)C3)n1 (stereo unspecified)
- IC50 [1]: 3600 nM
- IC50 [2]: 12 nM

Compound: Nc1nnn(C23CCCN(CC2)C3)n1 (stereo unspecified)
- IC50 [1]: 2670 nM
- IC50 [2]: 5.9 nM

Compound: Cc1nnn([C@H]2CN3CC[C@H]2C3)n1
- IC50 [1]: 1900 nM
- IC50 [2]: 4.2 nM

Compound: Cc1ncn([C@H]2CN3CC[C@H]2C3)n1
- IC50 [1]: 4300 nM
- IC50 [2]: 17 nM

Compound: Clc1nnn(C23CCCN(CC2)C3)n1 (stereo unspecified)
- IC50 [3]: 3.5 nM
- IC50 [4]: 332 nM
- Ratio [5]: 95

Compound: Nc1nnn(C2CN3CCC2CC3)n1 (stereo unspecified)
- IC50 [1]: 4400 nM
- IC50 [2]: 38 nM

Compound: Cn1nnc([C@@H]2CN3CC[C@H]2C3)n1
- IC50 [1]: 30600 nM
- IC50 [2]: 325 nM
